# Assay outcomes from PubChem.
# Rows were chosen to be rich in hits. Some 3.5% of all compounds tested hit in one or more screens of this group.
# MrgX1 antag: antagonists of human MrgX1 receptor. Q96LB2. MRGX1-HEK293 calcium flux, Fluo-4, BAM8-22 antagonism; hits give low values. B-score at 10 µM. actives 1.3% (n = 310,000);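 active = calcium-response B-score plate-corrected more than 3 library SD below zero, starting fluorescence within 5 deviations, no agonist response on first addition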;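 also: peak minus trough fluorescence over baseline after final BAM8-22 challenge near maximal dose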
# Target sequence (Q96LB2 whole entry, looked up): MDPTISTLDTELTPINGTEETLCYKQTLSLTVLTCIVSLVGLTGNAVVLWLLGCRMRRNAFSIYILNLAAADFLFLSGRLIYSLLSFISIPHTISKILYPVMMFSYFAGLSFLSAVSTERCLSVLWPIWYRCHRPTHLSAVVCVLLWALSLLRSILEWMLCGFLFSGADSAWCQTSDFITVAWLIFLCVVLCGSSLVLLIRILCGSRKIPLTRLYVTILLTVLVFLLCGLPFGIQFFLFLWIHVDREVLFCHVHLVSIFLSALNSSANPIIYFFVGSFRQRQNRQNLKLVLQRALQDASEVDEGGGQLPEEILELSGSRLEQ
# MrgX1 ag: agonists of human MrgX1 receptor. B-score at 10 µM. MrgX1-HEK293 cells, Fluo-4 calcium fluorescence, agonist mode; hits give high values. actives 0.44% (n = 310,000). Q96LB2;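 active = calcium response B-score plate-corrected fluorescence ratio at least 3 library SD, with starting fluorescence B-score inside 5 SD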
#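 Material – MrgX1-expressing HEK293 cells · Input – 15,000 cells seeded per well · Dosing – compound as first of three additions · Times – overnight seeding, then 1 h dark dye loading · Measured by – kinetic Fluo-4 NW fluorescence of intracellular calcium · Read-out – B-scored fluorescence response ratio · Benchmarks – positive and negative control wells on each plate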
# RGS4 inh: human RGS4 inhibition. HEK293 M3R/RGS4 inducible, Fluo-4 calcium flux; hits give high values; triggered by carbachol at its EC20. B-score at 10 µM. actives 0.45% (n = 310,000). AID 463165;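 active = B-score, a plate-corrected calcium signal, over three deviations above library mean, with baseline fluorescence within five deviations of library mean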;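 also: RGS4 expression induced by doxycycline in cells with stable M3 receptor; B-score is computed from the integrated fluorescence ratio over baseline after carbachol; higher B-score means a larger calcium signal and so more RGS4 inhibition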
# Target sequence (P49798 whole entry, looked up): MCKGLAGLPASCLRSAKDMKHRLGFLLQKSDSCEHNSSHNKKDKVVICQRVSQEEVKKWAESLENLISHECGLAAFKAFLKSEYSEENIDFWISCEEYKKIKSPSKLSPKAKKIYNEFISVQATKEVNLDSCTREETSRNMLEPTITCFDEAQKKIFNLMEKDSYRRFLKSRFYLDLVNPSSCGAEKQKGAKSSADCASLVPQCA
# RGS4 act: RGS4 potentiation or activation | HEK293 M3R/inducible RGS4, carbachol calcium flux Fluo4; hits give low values | B-score at 10 µM | AID 463111 | actives 0.92% (n = 310,000);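 active = B-score of the integrated calcium signal more than 4 SD below the library mean, with starting fluorescence not abnormally high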;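 also: negative B-score means reduced calcium response which marks RGS4 activation or potentiation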
#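 Material: M3R-expressing HEK293 line, RGS4 induced by doxycycline | Schedule: Overnight RGS4 induction, 30 min dye load 37 °C, 20 min compound RT | Measured by: Fluo4 fluorescence kinetic imaging of calcium | Read-out: Integrated calcium ratio converted to B score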
# MrgX1 allo act: human MrgX1 positive allosteric modulation, primary screen; Q96LB2; MrgX1-HEK293, Fluo-4 calcium flux, FDSS; hits give high values; B-score at 10 µM; actives 0.63% (n = 310,000);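 active = plate-corrected calcium response at least 3 library SD above typical, normal starting fluorescence, not activating the receptor alone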;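 also: compound read alongside a low EC10 to EC30 dose of BAM8-22 agonist; peak minus trough fluorescence over baseline measured at the second addition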
# MrgX1 allo conf: reconfirmed allosteric activator of human MrgX1 receptor; activation (ratio percentage), % at 10 µM; actives 13% (n = 1,200); MrgX1-HEK293, Fluo-4 calcium fluorescence, FDSS; AID 602413; shares compounds with MrgX1 allo act;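 active = ratio at least 3 SD above the weak peptide control, stable starting fluorescence, no direct agonism earlier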;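 also: compound followed by low BAM8-22 agonist challenge near EC20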
# MrgX1 ant reconf: reconfirmed antagonist of human MrgX1 receptor signaling; MrgX1-HEK293, BAM8-22 calcium flux, Fluo-4; hits give low values; AID 602420; remaining BAM8-22 calcium response % of control (hits give low values), % at 10 µM; actives 19% (n = 2,300); shares compounds with MrgX1 antag;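 active = remaining agonist calcium response no higher than 100% minus 3 SD of agonist-only control wells, with starting fluorescence near control levels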;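 also: agonist BAM8-22 given at a near maximal EC90 to ECmax level; peak minus minimum fluorescence divided by baseline after agonist addition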
# HEK293 Ca flux: activity in parental HEK293 cells lacking MrgX1. Fluo-4 calcium fluorescence, FDSS. shares compounds with MrgX1 antag. actives 2% (n = 4,000). fluorescence ratio F(max-min)/F0 at 10 µM;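 active = duplicate-averaged calcium fluorescence ratio at least three times the standard deviation of buffer wells, a nonspecific response in parental cells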
# HEK293 Ca counter: MrgX1 allosteric activator counter-screen hit in parental HEK293 cells. shares compounds with MrgX1 antag. fluorescence ratio F(max-min)/F0 at 10 µM. actives 0.4% (n = 4,000). parental HEK293 calcium flux, Fluo-4 fluorescence ratio; hits give high values;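 active = calcium fluorescence ratio, averaged over duplicates, at least 3 SD of the buffer-well ratio, meaning a nonspecific response in receptor-free cells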;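 also: untransfected parental HEK293 lacking MrgX1 used as counterscreen for MrgX1 allosteric activators; fluorescence change taken during the second addition on a kinetic imager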
# HEK293 Ca cntr2: MrgX1 activator counter-screen hit in parental HEK293 cells; shares compounds with MrgX1 antag; fluorescence ratio F(max-min)/F0 at 10 µM; Fluo-4 calcium fluorescence (FDSS); hits give high values; actives 8.7% (n = 4,000);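 active = calcium fluorescence ratio at least three times the spread of buffer wells, meaning a non-specific response in parental cells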
# Hits are given with their value; i = inactive; nt = no result shown.
SMILES,MrgX1 antag,MrgX1 ag,RGS4 inh,RGS4 act,MrgX1 allo act,MrgX1 allo conf,HEK293 Ca flux,HEK293 Ca counter,HEK293 Ca cntr2,others
Cc1ccc(NC(=O)C(=O)NCC2CCCN2S(=O)(=O)c2cccs2)cc1 (stereo not given),i,i,i,i,i,nt,nt,nt,nt,
c1ccc2nc(-c3ccc(-n4ccnc4)cc3)ccc2c1,i,i,i,i,8.9,i,i,i,i,
COc1ccc(C(C)C)cc1S(=O)(=O)N1CCN(c2ccccc2)CC1,i,i,i,i,15,i,i,i,i,
COc1ccc(-n2c(COc3ccc(C)cc3)n[nH]c2=S)cc1,i,i,i,i,i,nt,nt,nt,nt,
CC1(C)Cc2cccc(Oc3ccc(S(=O)(=O)N4CCCCC4)cn3)c2O1,i,i,i,i,11,i,i,i,i,
COC(=O)c1c(C)nc2ccccc2c1C(=O)O,i,i,i,i,i,nt,nt,nt,nt,
COc1cc(NC(=O)c2ccc(Cl)cc2)c(Cl)cc1NC(=O)c1cccnc1,i,i,i,i,i,nt,nt,nt,nt,
CC(Cc1ccccc1)Nc1ncnc2c1ncn2C1OC(CO)C(O)C1O (stereo not given),i,i,i,i,7.6,i,i,i,i,
Cc1ccc(-n2c(CCc3ccccc3)n[nH]c2=S)cc1C,i,i,i,i,6.5,i,i,i,i,
COc1ccc(S(=O)(=O)N2CCC(C(=O)NCc3cccnc3)CC2)cc1Cl,i,i,i,i,i,nt,nt,nt,nt,
COc1cc2nc(Nc3ccc(C)c(Cl)c3)nc(N)c2cc1OC,i,i,i,i,i,nt,nt,nt,nt,
CC(C)(C)c1ccc(C2=CC(c3ccccc3)n3ncnc3N2)cc1 (stereo not given),i,i,i,i,9.33,i,i,i,57,
CCn1c(C)c(C(C)=O)c(N2CCN(c3ccccn3)CC2)nc1=S,i,i,i,i,i,nt,nt,nt,nt,
CC(C)c1cc(=O)oc2c3c4c(cc12)CCCN4CCC3,i,i,i,i,i,nt,nt,nt,nt,
COC(=O)CN1C(=O)C2(C(C#N)=C(N)Oc3c2c(C)nn3-c2ccccc2)c2ccccc21 (stereo not given),i,i,i,i,7.4,i,i,i,i,
CC1=CSC2=NC(=O)/C(=C\c3cccn3-c3ccc([N+](=O)[O-])cc3)C(=N)N12,i,i,i,i,26,24%,i,i,i,
CCOn1c(=O)c(-c2ccc(OC)cc2)[n+]([O-])c2ccccc21,i,i,i,i,i,nt,nt,nt,nt,
CCOc1cc(/C=C2/C(=N)N3C(=NC2=O)SN=C3S(=O)(=O)CC)ccc1OC(=O)c1ccco1,i,i,i,i,35.1,24.2%,i,i,i,
O=C1CC(NCc2ccc(F)cc2)C(=O)N1c1ccccc1 (stereo not given),i,i,i,i,8.11,i,i,i,i,
Cc1csc(NC(=O)c2cncc(Br)c2)n1,i,i,i,i,15,i,i,i,i,
CCc1ccc(OCC(=O)NC2CCCCC2)c(Br)c1,i,i,i,i,8.3,i,i,i,i,
COC(=O)c1sccc1NC(=S)N1CCN(c2cccc(C)c2C)CC1,i,i,i,i,i,nt,nt,nt,nt,
O=C(C1CCCN(S(=O)(=O)c2cccs2)C1)N1CCc2ccccc2C1 (stereo not given),i,i,i,i,9.6,i,i,i,i,
O=C(CN1CCOCC1)NCc1cc([N+](=O)[O-])ccc1O,i,i,i,i,i,nt,nt,nt,nt,
COc1ccc(S(=O)(=O)N(CC(=O)NCC2CCCO2)c2ccc(F)cc2)cc1OC (stereo not given),i,i,i,i,i,nt,nt,nt,nt,
SMILES,MrgX1 antag,MrgX1 ag,RGS4 inh,RGS4 act,MrgX1 allo act,MrgX1 allo conf,HEK293 Ca flux,HEK293 Ca counter,HEK293 Ca cntr2,others
CC(=O)c1c(-c2ccc(C)cc2)nc2c3ccccc3ccn12,i,i,i,i,6.8,16%,i,i,i,
CCOC(=O)c1c(C)nc2ccccc2c1-c1ccccc1,i,i,i,i,7.6,i,i,i,i,
CCN(CC)S(=O)(=O)c1c(OC)cc(C)c(Cl)c1C,i,i,i,i,10.1,i,i,i,i,
C=CCSc1nnc(-c2ccccc2N=Cc2c(C)[nH]n(-c3ccccc3)c2=O)c(=O)[nH]1,i,i,i,i,8.7,i,i,i,i,
O=C(N1CCCCC1)N1CCN(C(c2ccccc2)c2ccccc2)CC1,i,i,i,i,6.9,i,i,i,i,
COc1ccc(-c2noc(N3CCCC(C(=O)Nc4ccccc4F)C3)n2)cc1 (stereo not given),i,i,i,i,i,nt,nt,nt,nt,
Cc1ccc(S(=O)(=O)c2cc3ccccc3oc2=O)cc1,i,i,i,i,i,nt,nt,nt,nt,
CC[n+]1c(/C=C/N(C)c2ccccc2)oc2ccccc21,i,i,i,i,i,nt,nt,nt,nt,
COc1cc(OC)cc(C(=O)NCCn2ccc3ccccc32)c1,i,i,i,i,i,nt,nt,nt,nt,
COc1ccccc1OCC(O)Cn1c(=N)n(Cc2ccccc2)c2ccccc21 (stereo not given),i,i,i,i,i,nt,nt,nt,nt,
O=C(Oc1ccc(Cl)c2cccnc12)N1CCOCC1,i,i,i,i,i,nt,nt,nt,nt,
N=c1n(Cc2ccc(Cl)cc2)c2ccccc2n1CC(O)COc1ccccc1 (stereo not given),i,i,i,i,i,nt,nt,nt,nt,
COc1ccc(N2CC(C(=O)NCc3n[nH]c(=O)c4ccccc34)CC2=O)cc1 (stereo not given),nt,nt,i,i,nt,nt,nt,nt,nt,
CCOCCCNC(=O)Cn1cnc2c(cnn2-c2ccc(C)c(C)c2)c1=O,i,i,i,i,i,nt,nt,nt,nt,
CC(C)NC(=O)CN(C(=O)CCC(=O)Nc1nccs1)c1ccc(C(C)C)cc1,i,i,i,i,i,nt,nt,nt,nt,
Cc1ccc(C(=O)CN2C(=O)C(=O)N(Cc3ccccc3)C2=O)cc1,-6.4,i,i,i,i,nt,i,i,i,MrgX1 ant reconf=80%
COC(=O)C1=C(N)c2c(F)cccc2C1(C#N)c1ccc(F)cc1 (stereo not given),i,i,i,i,8.4,i,i,i,i,
Cn1cnnc1SCC(=O)NNC(=O)c1ccc(Cl)cc1,i,i,i,i,i,nt,nt,nt,nt,
Cc1ccc(N2C(=O)c3ccccc3C2C(=O)c2ccc(O)cc2O)cc1 (stereo not given),i,i,i,i,i,nt,nt,nt,nt,
COc1ccc2[nH]cc(C(=O)CCl)c2c1,i,i,i,i,21,i,i,i,i,
